The values that follow come from ChEMBL document CHEMBL1221207, “Expanding the promiscuity of a natural-product glycosyltransferase by directed evolution” (Nat Chem Biol, 2007).

SMILES strings stand for the structures. Numbering of substitutions follows the chain as printed.

The test system of experiment [1] is T1, Oleandomycin glycosyltransferase (Streptomyces antibioticus), Q53685 [P67T,S132F,A242V].
T1 sequence (whole entry): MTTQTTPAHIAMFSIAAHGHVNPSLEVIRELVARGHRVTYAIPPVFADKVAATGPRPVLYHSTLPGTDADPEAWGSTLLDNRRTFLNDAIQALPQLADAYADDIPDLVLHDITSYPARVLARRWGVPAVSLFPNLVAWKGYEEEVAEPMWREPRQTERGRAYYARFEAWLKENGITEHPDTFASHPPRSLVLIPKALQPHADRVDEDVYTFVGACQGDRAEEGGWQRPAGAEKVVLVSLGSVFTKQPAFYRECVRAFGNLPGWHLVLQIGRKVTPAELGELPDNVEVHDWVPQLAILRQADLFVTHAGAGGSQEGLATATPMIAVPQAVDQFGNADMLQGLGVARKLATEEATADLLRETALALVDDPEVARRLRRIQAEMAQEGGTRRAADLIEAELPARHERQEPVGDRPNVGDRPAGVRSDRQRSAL
In words: Activity of Streptomyces antibioticus OleD P67T/S132F/A242V mutant assessed as conversion rate of compound to produce glucoside 3 using NDP sugar donor-UDP-4,6-dideoxyglucose after 3 hrs by HPLC. The method, boiled down: (§1)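 End-point donor-specificity assay with purified OleD enzyme. Percentage conversion was read after 3 h. Quenched reactions were run by reverse-phase C18 HPLC with a 10–90% CH3CN gradient in 0.1% formic acid/H2O over 20 min at 1 ml min–1, with detection at 254 nm. Products were identified by LC-MS, by comparison to standards where available, and by fluorescence.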

The test system is the same in experiment [2]. In words: Activity of Streptomyces antibioticus OleD P67T/S132F/A242V mutant assessed as conversion rate of compound to produce glucoside 3 using NDP sugar donor UDP-3-amino-glucose after 3 hrs by HPLC. The method, boiled down:
as §1

For experiment [3] the test system is unchanged. In words: Activity of Streptomyces antibioticus OleD P67T/S132F/A242V mutant assessed as conversion rate of compound to produce glucoside 3 using NDP sugar donor UDP-3-amino-6-deoxy-glucose after 3 hrs by HPLC. The method in brief:
as §1

Experiment [4] has as its system T2, Oleandomycin glycosyltransferase (Streptomyces antibioticus), Q53685 [S132F].
T2 sequence (whole entry): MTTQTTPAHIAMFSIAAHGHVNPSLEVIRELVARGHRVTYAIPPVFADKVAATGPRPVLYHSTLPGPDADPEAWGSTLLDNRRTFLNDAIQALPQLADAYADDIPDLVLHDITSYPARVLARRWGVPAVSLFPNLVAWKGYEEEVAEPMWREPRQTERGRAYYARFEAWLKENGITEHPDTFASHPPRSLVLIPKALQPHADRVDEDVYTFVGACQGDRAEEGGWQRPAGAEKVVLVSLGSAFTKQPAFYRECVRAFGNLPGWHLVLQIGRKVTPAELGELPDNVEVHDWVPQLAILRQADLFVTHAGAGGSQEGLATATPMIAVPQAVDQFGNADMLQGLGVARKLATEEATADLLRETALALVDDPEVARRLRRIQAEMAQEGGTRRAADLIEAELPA
Description: Activity of Streptomyces antibioticus OleD S132F mutant assessed as conversion rate of compound to produce glucoside 3 using NDP sugar donor UDP-6-deoxy-glucose after 3 hrs by HPLC. The method, boiled down: as §1

Experiment [5] has as its system T3, Oleandomycin glycosyltransferase (Streptomyces antibioticus), Q53685 [A242V].
T3 sequence (whole entry): T1 sequence (whole entry) with T67P, F132S
Description: Activity of Streptomyces antibioticus OleD A242V mutant assessed as conversion rate of compound to produce glucoside 3 using NDP sugar donor UDP-xylose after 3 hrs by HPLC. The method, boiled down: as §1

The subject of experiment [6] is T1, Oleandomycin glycosyltransferase (Streptomyces antibioticus), Q53685 [P67T,S132F,A242V]. In words: Activity of Streptomyces antibioticus OleD P67T/S132F/A242V mutant assessed as conversion rate of compound to produce glucoside 3 using NDP sugar donor UDP-4-amino-6-deoxy-glucose after 3 hrs by HPLC. The method, boiled down:
as §1

The test system is the same in experiment [7]. Description: Activity of Streptomyces antibioticus OleD P67T/S132F/A242V mutant assessed as conversion rate of compound to produce glucoside 3 using NDP sugar donor UDP-4-deoxy-glucose after 3 hrs by HPLC. The method in brief:
as §1

The subject of experiment [8] is T4, Oleandomycin glycosyltransferase (Streptomyces antibioticus), Q53685 [P67T].
T4 sequence (whole entry): T1 sequence (whole entry) with F132S, V242A
In words: Activity of Streptomyces antibioticus OleD P67T mutant assessed as conversion rate of compound to produce glucoside 3 using NDP sugar donor UDP-6-azido-glucose after 3 hrs by HPLC. The method, boiled down:
as §1

The test system is the same in experiment [9]. Description: Activity of Streptomyces antibioticus OleD P67T mutant assessed as as rate of glucoside formation measured as nanomoles of product formed per minute per mg of enzyme.
Experiment [10] shares this test system. Description: Activity of Streptomyces antibioticus OleD P67T mutant assessed as conversion rate of compound to produce glucoside 3 using NDP sugar donor UDP-xylose after 3 hrs by HPLC. The method, boiled down: as §1

`Cc1cc(=O)oc2cc(O)ccc12`: the Activity in experiment [1] is 45%; in [2], 4%; in [3] it was 4%; in [4] it was 10%; in experiment [5] it was 2%; in experiment [6], 47%. Further, the Activity in [7] was found to be 22%; in experiment [8], 2%; in [9], 15.7 nmol/min; in [10] it was 2%.
